Reference: ChEMBL document CHEMBL1154485, “Novel 2-aryl-naphtho[1,2-d]oxazole derivatives as potential PTP-1B inhibitors showing antihyperglycemic activities” (Eur J Med Chem, 2009)

What was measured:
Rattus norvegicus [1] = experiment: Antihyperglycemic activity against sucrose-loaded Charles-Foster Wistar albino rat assessed as reduction in blood glucose at 100 mg/kg, po administered 30 mins before sucrose challenge relative to control; assay type: functional; set-up: scale not given: the % may be the effect or the level left
Procedure, shortened: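 Male Charles Foster/Wistar rats, 160 ± 20 g, fasted 16 h, selected at 60e80 mg/dl glucose, groups of 5-6. Compound given orally at 100 mg/kg in 1.0% gum acacia; sucrose 10.0 g/kg orally 30 min later. Glucose read by glucometer at 30-120 min. Percent activity derived from AUC versus vehicle.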

[2] = target: T1, Tyrosine-protein phosphatase non-receptor type 1 (Homo sapiens, UniProt P18031); experiment: Inhibition of PTP1B assessed as residual enzyme activity
T1 sequence (P18031 whole entry): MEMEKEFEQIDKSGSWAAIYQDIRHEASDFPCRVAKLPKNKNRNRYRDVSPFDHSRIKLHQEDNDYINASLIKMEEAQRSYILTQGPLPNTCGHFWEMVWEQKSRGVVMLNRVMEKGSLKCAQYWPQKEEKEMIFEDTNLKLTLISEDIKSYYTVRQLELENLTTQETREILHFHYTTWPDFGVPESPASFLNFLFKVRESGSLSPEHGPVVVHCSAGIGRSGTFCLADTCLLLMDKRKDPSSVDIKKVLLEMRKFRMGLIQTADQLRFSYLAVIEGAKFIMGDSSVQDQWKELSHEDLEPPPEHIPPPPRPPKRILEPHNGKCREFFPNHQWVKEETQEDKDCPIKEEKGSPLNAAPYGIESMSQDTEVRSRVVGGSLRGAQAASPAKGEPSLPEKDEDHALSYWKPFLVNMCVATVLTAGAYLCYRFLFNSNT
Procedure, shortened: (§1)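 PTP-1B pre-incubated 10 min with compound, with or without 0.01% Triton X-100. Reaction: 10 mM pNPP in 50 mM HEPES pH 7.0 with 1 mM DTT and 2 mM EDTA, 30 min at 37 °C. Stopped with 0.1 N NaOH, p-nitrophenolate read at 410 nm (ε 1.78×10⁴ M⁻¹cm⁻¹). Single-concentration screen was the mean of three independent sets. Sodium orthovanadate served as standard.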

[3] = target: T1, Tyrosine-protein phosphatase non-receptor type 1; experiment: Inhibition of PTP1B assessed as residual enzyme activity in presence of Triton X-100; procedure, shortened: as §1
Rattus norvegicus [4] = experiment: Antihyperglycemic activity against sucrose-challenged streptozotocin-induced fasted Sprague-Dawley rat assessed as reduction in blood glucose at 100 mg/kg, po administered 30 mins before sucrose challenge measured after 5 hrs post sucrose dose relative to control; assay type: functional; set-up: scale not given: the % may be the effect or the level left
Procedure, shortened: (§2)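 Male Sprague Dawley rats, 160 ± 20 g, overnight fasted, given streptozotocin 45 mg/kg i.p. in citrate buffer pH 4.5. Rats at 144-270 mg/dl glucose after 48 h were used, 5-6 per group. Oral dose 100 mg/kg in 1.0% gum acacia, sucrose 2.5 g/kg 30 min later. Glucose read at 30-300 min and 24 h. Activity derived from AUC versus control.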

Rattus norvegicus [5] = experiment: Antihyperglycemic activity against sucrose-challenged streptozotocin-induced fasted Sprague-Dawley rat assessed as reduction in blood glucose at 100 mg/kg, po administered 30 mins before sucrose challenge measured after 24 hrs post sucrose dose relative to control; assay type: functional; set-up: scale not given: the % may be the effect or the level left; procedure, shortened: as §2
Mus musculus [6] = species on record: Mus musculus; experiment: Antihyperglycemic activity against C57BL/KsBom db/db type 2 diabetic mouse model assessed as decrease in postprandial blood glucose level on day 3 by OGTT relative to control; assay type: functional; set-up: concentration or dose not given beside the values
Mus musculus [7] = species on record: Mus musculus; experiment: Antihyperglycemic activity against C57BL/KsBom db/db type 2 diabetic mouse model assessed as decrease in postprandial blood glucose level on day 6 by OGTT relative to control; assay type: functional; set-up: scale not given: the % may be the effect or the level left
Procedure, shortened: (§3)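 Male and female C57BL/KsBom-db mice, 12e18 weeks, 40e50 g, ten used, vehicle 1.0% gum acacia. Day 6 postprandial protocol: glucose read at -0.5 and 0 h, then at 1, 2, 3, 4 and 6 h after dosing. Day 10 OGTT: overnight fast, drug given at -30 min, glucose 3 g/kg at 0 min, glucose read at 30-120 min.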

Mus musculus [8] = species on record: Mus musculus; experiment: Antihyperglycemic activity against C57BL/KsBom db/db type 2 diabetic mouse model assessed as decrease in postprandial blood glucose level on day 10 by OGTT relative to control; assay type: functional; set-up: scale not given: the % may be the effect or the level left; procedure, shortened: as §3
Mus musculus [9] = experiment: Antidyslipidemic activity in C57BL/KsBom db/db diabetic mouse assessed as reduction in plasma triglyceride level at 100 mg/kg, po; assay type: functional; set-up: scale not given: the % may be the effect or the level left
Procedure, shortened: (§4)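 Male and female C57BL/KsBom-db mice, 12e18 weeks, 40e50 g, ten per experiment, housed by sex at 23 °C on a 12/12 h cycle. Test drug given orally at 100 mg/kg in gum acacia (1.0%); vehicle controls received gum acacia only. Dosing ran 10 days. Effects on triglyceride, cholesterol and HDL are reported as % change.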

Mus musculus [10] = experiment: Antidyslipidemic activity in C57BL/KsBom db/db diabetic mouse assessed as reduction in plasma cholesterol level at 100 mg/kg, po; assay type: functional; set-up: scale not given: the % may be the effect or the level left; procedure, shortened: as §4
Mus musculus [11] = experiment: Antidyslipidemic activity in C57BL/KsBom db/db diabetic mouse assessed as increase in high-density lipoprotein cholesterol level at 100 mg/kg, po; assay type: functional; procedure, shortened: as §4

O=C(O)COc1ccc(-c2nc3c(ccc4ccccc43)o2)cc1
Activity (Rattus norvegicus [1]): 4.6%

c1ccc2c(c1)ccc1oc(-c3ccc(OCCN4CCCC4)cc3)nc12
Activity (Rattus norvegicus [1]): 8.7%
IC50 [2]: 5.71 µM
Ki [2]: 34.2 µM
IC50 [3]: 5.7 µM
Ki [3]: 37 µM

c1ccc2c(c1)ccc1oc(-c3ccc(OCCCN4CCCCC4)cc3)nc12
Activity (Rattus norvegicus [1]): 25%
Activity (Rattus norvegicus [4]): 13.4%
Activity (Rattus norvegicus [5]): 11.2%

c1ccc2c(c1)ccc1oc(-c3ccc(OCCCN4CCCC4)cc3)nc12
Activity (Rattus norvegicus [1]): 17.2%
Activity (Rattus norvegicus [4]): 12.6%
Activity (Rattus norvegicus [5]): 12.9%

COc1ccc(NCCCOc2ccc(-c3nc4c(ccc5ccccc54)o3)cc2)cc1
Activity (Rattus norvegicus [1]): 11.8%

CCCCN(C)CCCOc1ccc(-c2nc3c(ccc4ccccc43)o2)cc1
Activity (Rattus norvegicus [1]): 14.7%
Activity (Rattus norvegicus [4]): 7.8%
Activity (Rattus norvegicus [5]): 9.2%

CCOC(=O)COc1ccc(-c2nc3c(ccc4ccccc43)o2)cc1
Activity (Rattus norvegicus [1]): 11.4%

O=C(O)CCCOc1ccc(-c2nc3c(ccc4ccccc43)o2)cc1
Activity (Rattus norvegicus [1]): 5.8%

Oc1ccc(-c2nc3c(ccc4ccccc43)o2)cc1
Activity (Rattus norvegicus [1]): 10.8%

CCN(CC)CCCOc1ccc(-c2nc3c(ccc4ccccc43)o2)cc1
Activity (Rattus norvegicus [1]): 20.5%
Activity (Rattus norvegicus [4]): 11.5%
Activity (Rattus norvegicus [5]): 13.6%
Activity (Mus musculus [6]): 10.8%
IC50 [2]: 3.4 µM
Ki [2]: 40.5 µM
IC50 [3]: 3.36 µM
Ki [3]: 41 µM

ClCCCOc1ccc(-c2nc3c(ccc4ccccc43)o2)cc1
Activity (Rattus norvegicus [1]): 7.4%

c1ccc2c(c1)ccc1oc(-c3ccc(OCCN4CCCCC4)cc3)nc12
Activity (Rattus norvegicus [1]): 26.9%
Activity (Rattus norvegicus [4]): 16.4%
Activity (Rattus norvegicus [5]): 15.7%
Activity (Mus musculus [6]): 10.4%
IC50 [2]: 1.9 µM
Ki [2]: 27.5 µM
IC50 [3]: 1.86 µM
Ki [3]: 27.1 µM

CCN(CC)CCOc1ccc(-c2nc3c(ccc4ccccc43)o2)cc1
Activity (Rattus norvegicus [1]): 21.7%
Activity (Rattus norvegicus [4]): 11.4%
Activity (Rattus norvegicus [5]): 9.7%
IC50 [2]: 4.6 µM
Ki [2]: 35 µM
IC50 [3]: 4.55 µM
Ki [3]: 35.5 µM

CCCCCCCCNCCCOc1ccc(-c2nc3c(ccc4ccccc43)o2)cc1
Activity (Rattus norvegicus [1]): 15%

CN(C)CCOc1ccc(-c2nc3c(ccc4ccccc43)o2)cc1
Activity (Rattus norvegicus [1]): 35.9%
Activity (Rattus norvegicus [4]): 27.9%
Activity (Rattus norvegicus [5]): 25.7%
Activity (Mus musculus [6]): 18.9%
Activity (Mus musculus [7]): 21.4%
Activity (Mus musculus [8]): 23.6%
Activity (Mus musculus [9]): 10.5%
Activity (Mus musculus [10]): 17.6%
Activity (Mus musculus [11]): 3%
IC50 [2]: 3.51 µM
Ki [2]: 25.1 µM
IC50 [3]: 3.56 µM
Ki [3]: 28.7 µM

CN(C)CCCOc1ccc(-c2nc3c(ccc4ccccc43)o2)cc1
Activity (Rattus norvegicus [1]): 25.2%
Activity (Rattus norvegicus [4]): 15.6%
Activity (Rattus norvegicus [5]): 20.3%
Activity (Mus musculus [6]): 16.7%
IC50 [2]: 3.5 µM
Ki [2]: 34.1 µM
IC50 [3]: 3.52 µM
Ki [3]: 36.3 µM

CCCCN(C)CCOc1ccc(-c2nc3c(ccc4ccccc43)o2)cc1
Activity (Rattus norvegicus [1]): 35.3%
Activity (Rattus norvegicus [4]): 17.4%
Activity (Rattus norvegicus [5]): 18.7%
Activity (Mus musculus [6]): 22.3%
Activity (Mus musculus [7]): 22.4%
Activity (Mus musculus [8]): 24.1%
Activity (Mus musculus [9]): 7.5%
Activity (Mus musculus [10]): 12.2%
Activity (Mus musculus [11]): 1.3%
IC50 [2]: 2.5 µM
Ki [2]: 44.4 µM
IC50 [3]: 2.52 µM
Ki [3]: 41 µM

CCOC(=O)CCCOc1ccc(-c2nc3c(ccc4ccccc43)o2)cc1
Activity (Rattus norvegicus [1]): 9.5%

CC(=O)Oc1ccc(-c2nc3c(ccc4ccccc43)o2)cc1
Activity (Rattus norvegicus [1]): 16.8%

Cc1ccc(NCCCOc2ccc(-c3nc4c(ccc5ccccc54)o3)cc2)cc1
Activity (Rattus norvegicus [1]): 17.2%
Activity (Rattus norvegicus [4]): 14.6%
Activity (Rattus norvegicus [5]): 15.2%

Cc1ccc(S(=O)(=O)NC(=O)NN2CC3CCCC3C2)cc1 (configuration not stated) [GLICLAZIDE]
Activity (Rattus norvegicus [1]): 44.8%
Activity (Rattus norvegicus [4]): 27.7%
Activity (Mus musculus [6]): 17.4%

COc1ccc(Cl)cc1C(=O)NCCc1ccc(S(=O)(=O)NC(=O)NC2CCCCC2)cc1 [GLYBURIDE]
Activity (Rattus norvegicus [1]): 33.9%
Activity (Rattus norvegicus [4]): 32.8%
Activity (Mus musculus [6]): 13.6%

CN(C)C(=N)NC(=N)N [METFORMIN]
Activity (Rattus norvegicus [1]): 12.9%
Activity (Rattus norvegicus [5]): 20.2%
Activity (Mus musculus [6]): 11.2%
